Experimental data: ChEMBL document CHEMBL4118097, “Selective Inhibitors of Dual Leucine Zipper Kinase (DLK, MAP3K12) with Activity in a Model of Alzheimer's Disease” (J Med Chem, 2017)

Tests used:
[1] = biological target: Dual specificity tyrosine-phosphorylation-regulated kinase 3 (Homo sapiens) (UniProt O43781); experiment: Inhibition of full length recombinant GST-tagged human DYRK3 expressed in baculovirus expression system at 1 uM by FRET assay relative to control
[2] = biological target: Epithelial discoidin domain-containing receptor 1 (Homo sapiens) (UniProt Q08345); experiment: Inhibition of recombinant GST-tagged human DDR1 (440 to 876 residues) expressed in baculovirus expression system at 1 uM by FRET assay relative to control
In short: (§1)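 Single-point screen at 1 μM compound in a 220-kinase panel run by Life Technologies (SelectScreen). Z′-LYTE format: phosphorylation of a labeled peptide substrate read by FRET. Values are reported as percent inhibition.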

[3] = biological target: Tyrosine-protein kinase CSK (Homo sapiens) (UniProt P41240); experiment: Inhibition of full length recombinant His-tagged human CSK cytoplasmic domain expressed in Escherichia coli at 1 uM by FRET assay relative to control
[4] = biological target: Dual specificity protein kinase CLK3 (Homo sapiens) (UniProt P49761); experiment: Inhibition of full length recombinant GST-tagged human CLK3 expressed in baculovirus expression system at 1 uM by FRET assay relative to control
[5] = biological target: Casein kinase I isoform alpha (Homo sapiens) (UniProt P48729); experiment: Inhibition of CK1alpha1 (unknown origin) at 1 uM by FRET assay relative to control
[6] = biological target: CDK7/Cyclin H/MNAT1 (Homo sapiens) (UniProt P51946+P50613+P51948); experiment: Inhibition of recombinant full length His-tagged human CDK7/cyclin H/MNAT1 expressed in baculovirus expression system at 1 uM by FRET assay relative to control
[7] = biological target: CDK2/Cyclin A2 (Homo sapiens) (UniProt P24941+P20248); experiment: Inhibition of recombinant full length His-tagged human CDK2/CyclinA expressed in baculovirus expression system at 1 uM by FRET assay relative to control
[8] = biological target: LIM domain kinase 1 (Homo sapiens) (UniProt P53667); experiment: Inhibition of recombinant His-tagged human LIMK1 catalytic domain (285 to 638 residues) expressed in baculovirus expression system at 1 uM by FRET assay relative to control; in short: as §1
[9] = biological target: Mitogen-activated protein kinase kinase kinase kinase 5 (Homo sapiens) (UniProt Q9Y4K4); experiment: Inhibition of recombinant full length His-tagged human KHS1 expressed in baculovirus expression system at 1 uM by FRET assay relative to control
[10] = biological target: Mitogen-activated protein kinase 10 (Homo sapiens, UniProt P53779); experiment: Inhibition of recombinant full length GST-tagged human JNK3 expressed in baculovirus expression system at 1 uM by FRET assay relative to control
In short: (§2)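 Single-concentration screen at 1 μM in Life Technologies SelectScreen, across a 220-kinase panel. Z′-LYTE format measures phosphorylation of a labeled peptide by FRET. Results are reported as percent inhibition.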

[11] = biological target: Tyrosine-protein kinase ITK/TSK (Homo sapiens) (UniProt Q08881); experiment: Inhibition of recombinant full length GST-tagged human ITK cytoplasmic domain (473 to end residues) expressed in baculovirus expression system at 1 uM by FRET relative to control; in short: as §2
[12] = biological target: G protein-coupled receptor kinase 3 (Homo sapiens) (UniProt P35626); experiment: Inhibition of recombinant full length GST-tagged human GRK3 expressed in baculovirus expression system at 1 uM by FRET relative to control; in short: as §2
[13] = biological target: Fibroblast growth factor receptor 4 (Homo sapiens) (UniProt P22455); experiment: Inhibition of recombinant His-tagged human FGFR4 cytoplasmic domain expressed in baculovirus expression system at 1 uM by FRET assay relative to control; in short: as §1
[14] = biological target: Fibroblast growth factor receptor 1 (Homo sapiens) (UniProt P11362); experiment: Inhibition of recombinant His-tagged human FGFR1 cytoplasmic domain expressed in baculovirus expression system at 1 uM by FRET assay relative to control; in short: as §1
[15] = biological target: Receptor tyrosine-protein kinase erbB-2 (Homo sapiens) (UniProt P04626); experiment: Inhibition of recombinant His-tagged human ErbB2 cytoplasmic domain expressed in baculovirus expression system at 1 uM by FRET assay relative to control; in short: as §1
[16] = biological target: Ephrin type-A receptor 3 (Homo sapiens) (UniProt P29320); experiment: Inhibition of recombinant His-tagged human EphA3 cytoplasmic domain expressed in baculovirus expression system at 1 uM by FRET assay relative to control; in short: as §1
[17] = biological target: Mitogen-activated protein kinase 12 (Homo sapiens) (UniProt P53778); experiment: Inhibition of recombinant full length His-tagged human p38gamma expressed in baculovirus expression system at 1 uM by FRET assay relative to control
[18] = biological target: Testis-specific serine/threonine-protein kinase 1 (Homo sapiens) (UniProt Q9BXA7); experiment: Inhibition of recombinant full length His-tagged human TSSK1 expressed in baculovirus expression system at 1 uM by FRET assay relative to control
[19] = biological target: Activated CDC42 kinase 1 (Homo sapiens) (UniProt Q07912); experiment: Inhibition of recombinant GST-tagged human TNK2 catalytic/cytoplasmic domain (110 to 476 residues) expressed in baculovirus expression system at 1 uM by FRET assay relative to control; in short: as §1
[20] = biological target: Serine/threonine-protein kinase TBK1 (Homo sapiens) (UniProt Q9UHD2); experiment: Inhibition of recombinant full length GST-tagged human TBK1 expressed in insect cells at 1 uM by FRET assay relative to control; in short: as §2
[21] = biological target: Serine/threonine-protein kinase TAO2 (Homo sapiens) (UniProt Q9UL54); experiment: Inhibition of recombinant GST-tagged human TAO2 catalytic domain (1 to 314 residues) expressed in baculovirus expression system at 1 uM by FRET assay relative to control; in short: as §1
[22] = biological target: Serine/threonine-protein kinase 33 (Homo sapiens) (UniProt Q9BYT3); experiment: Inhibition of recombinant full length His-tagged human STK33 expressed in baculovirus expression system at 1 uM by FRET assay relative to control
[23] = biological target: Sphingosine kinase 1 (Homo sapiens) (UniProt Q9NYA1); experiment: Inhibition of recombinant full length GST-tagged human SPHK1 expressed in baculovirus expression system at 1 uM by FRET assay relative to control; in short: as §2
[24] = biological target: MAP kinase-activated protein kinase 5 (Homo sapiens) (UniProt Q8IW41); experiment: Inhibition of full length recombinant His-tagged human PRAK expressed in baculovirus expression system at 1 uM by FRET assay relative to control
[25] = biological target: Histamine H1 receptor (Homo sapiens) (UniProt P35367); experiment: Binding affinity to recombinant human H1 receptor at 10 uM relative to control
In short: (§3)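 Broad radioligand-binding and enzyme screening panel covering 42 targets (biogenic amine and neuropeptide receptors, ion channels, neurotransmitter transporters, acetylcholinesterase). Single test concentration of 10 μM. Results expressed as binding relative to control, with a hit defined as >50% of control.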

[26] = biological target: 5-hydroxytryptamine receptor 1A (Homo sapiens) (UniProt P08908); experiment: Binding affinity to 5HT1A receptor (unknown origin) receptor at 10 uM relative to control; in short: as §3
[27] = biological target: 5-hydroxytryptamine receptor 1B (Homo sapiens) (UniProt P28222); experiment: Binding affinity to 5HT1B receptor (unknown origin) receptor at 10 uM relative to control; in short: as §3

Sequence of Mitogen-activated protein kinase 12 (Homo sapiens) (P53778 whole entry): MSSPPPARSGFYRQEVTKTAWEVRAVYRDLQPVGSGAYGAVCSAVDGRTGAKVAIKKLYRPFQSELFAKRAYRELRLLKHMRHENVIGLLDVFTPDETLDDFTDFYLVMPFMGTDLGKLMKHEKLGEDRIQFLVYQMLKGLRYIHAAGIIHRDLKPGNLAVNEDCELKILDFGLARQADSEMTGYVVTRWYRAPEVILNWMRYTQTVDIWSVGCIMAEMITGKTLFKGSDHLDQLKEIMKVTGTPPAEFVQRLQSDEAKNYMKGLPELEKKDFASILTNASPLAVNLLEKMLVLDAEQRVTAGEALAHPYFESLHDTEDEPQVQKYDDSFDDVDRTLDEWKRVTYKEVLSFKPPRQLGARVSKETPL
Sequence of Fibroblast growth factor receptor 4 (Homo sapiens) (P22455 22-802 limits assumed): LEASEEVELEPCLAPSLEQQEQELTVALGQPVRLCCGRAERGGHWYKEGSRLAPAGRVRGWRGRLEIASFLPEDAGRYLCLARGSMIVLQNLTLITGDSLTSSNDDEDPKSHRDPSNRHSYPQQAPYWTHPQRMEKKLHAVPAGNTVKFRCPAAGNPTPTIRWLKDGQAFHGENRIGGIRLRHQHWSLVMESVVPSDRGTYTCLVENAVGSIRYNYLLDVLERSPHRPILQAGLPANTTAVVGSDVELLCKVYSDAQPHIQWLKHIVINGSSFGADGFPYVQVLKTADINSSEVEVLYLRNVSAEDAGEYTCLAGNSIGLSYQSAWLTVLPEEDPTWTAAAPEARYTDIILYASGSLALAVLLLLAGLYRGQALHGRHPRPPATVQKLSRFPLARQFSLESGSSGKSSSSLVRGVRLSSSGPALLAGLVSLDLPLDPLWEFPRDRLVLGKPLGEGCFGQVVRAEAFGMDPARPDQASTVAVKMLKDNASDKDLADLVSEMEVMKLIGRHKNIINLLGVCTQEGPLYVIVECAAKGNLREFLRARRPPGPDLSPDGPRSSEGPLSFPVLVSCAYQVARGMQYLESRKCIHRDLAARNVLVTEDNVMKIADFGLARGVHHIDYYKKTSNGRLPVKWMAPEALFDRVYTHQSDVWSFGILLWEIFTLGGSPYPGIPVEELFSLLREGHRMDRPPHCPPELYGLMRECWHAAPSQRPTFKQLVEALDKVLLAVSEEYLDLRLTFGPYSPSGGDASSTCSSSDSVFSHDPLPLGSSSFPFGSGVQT
Sequence of Histamine H1 receptor (Homo sapiens) (P35367 whole entry): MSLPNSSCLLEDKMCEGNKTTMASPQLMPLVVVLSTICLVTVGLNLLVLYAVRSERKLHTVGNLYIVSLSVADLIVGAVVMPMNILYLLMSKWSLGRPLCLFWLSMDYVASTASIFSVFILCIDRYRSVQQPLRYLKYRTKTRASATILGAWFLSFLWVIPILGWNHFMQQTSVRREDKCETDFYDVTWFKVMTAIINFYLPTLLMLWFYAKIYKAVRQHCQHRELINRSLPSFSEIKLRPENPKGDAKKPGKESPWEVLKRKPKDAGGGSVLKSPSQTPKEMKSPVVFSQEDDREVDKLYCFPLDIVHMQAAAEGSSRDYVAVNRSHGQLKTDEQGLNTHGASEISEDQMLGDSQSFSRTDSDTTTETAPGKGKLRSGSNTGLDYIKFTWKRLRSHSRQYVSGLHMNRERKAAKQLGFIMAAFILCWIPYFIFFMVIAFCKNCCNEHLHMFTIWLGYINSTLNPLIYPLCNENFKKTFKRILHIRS
Sequence of Epithelial discoidin domain-containing receptor 1 (Homo sapiens) (Q08345 whole entry, the tested form may be a part): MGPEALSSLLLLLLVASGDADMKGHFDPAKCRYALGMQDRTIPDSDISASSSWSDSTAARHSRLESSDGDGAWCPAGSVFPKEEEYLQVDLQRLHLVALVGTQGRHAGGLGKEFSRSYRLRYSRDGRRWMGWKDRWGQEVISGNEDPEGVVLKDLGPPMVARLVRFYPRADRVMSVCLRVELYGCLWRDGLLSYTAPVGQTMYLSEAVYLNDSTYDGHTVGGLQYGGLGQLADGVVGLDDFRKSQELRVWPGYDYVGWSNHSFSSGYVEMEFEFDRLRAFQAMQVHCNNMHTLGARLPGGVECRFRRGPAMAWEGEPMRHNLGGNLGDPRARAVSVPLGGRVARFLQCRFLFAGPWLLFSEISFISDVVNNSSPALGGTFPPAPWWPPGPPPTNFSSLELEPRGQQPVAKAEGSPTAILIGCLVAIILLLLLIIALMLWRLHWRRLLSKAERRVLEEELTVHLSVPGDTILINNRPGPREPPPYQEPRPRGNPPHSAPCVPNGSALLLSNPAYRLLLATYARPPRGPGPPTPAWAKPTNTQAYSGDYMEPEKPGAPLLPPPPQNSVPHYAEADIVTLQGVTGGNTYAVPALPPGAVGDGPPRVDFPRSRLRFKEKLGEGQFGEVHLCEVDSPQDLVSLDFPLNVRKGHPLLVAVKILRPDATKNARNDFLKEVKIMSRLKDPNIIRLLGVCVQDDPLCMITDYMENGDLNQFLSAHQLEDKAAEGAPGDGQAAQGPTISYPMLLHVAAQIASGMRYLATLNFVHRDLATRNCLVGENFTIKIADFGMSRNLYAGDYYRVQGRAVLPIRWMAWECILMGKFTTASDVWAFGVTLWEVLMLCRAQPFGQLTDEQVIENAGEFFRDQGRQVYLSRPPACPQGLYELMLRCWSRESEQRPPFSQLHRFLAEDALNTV
Sequence of Activated CDC42 kinase 1 (Homo sapiens) (Q07912 whole entry, looked up, the tested form may be a part): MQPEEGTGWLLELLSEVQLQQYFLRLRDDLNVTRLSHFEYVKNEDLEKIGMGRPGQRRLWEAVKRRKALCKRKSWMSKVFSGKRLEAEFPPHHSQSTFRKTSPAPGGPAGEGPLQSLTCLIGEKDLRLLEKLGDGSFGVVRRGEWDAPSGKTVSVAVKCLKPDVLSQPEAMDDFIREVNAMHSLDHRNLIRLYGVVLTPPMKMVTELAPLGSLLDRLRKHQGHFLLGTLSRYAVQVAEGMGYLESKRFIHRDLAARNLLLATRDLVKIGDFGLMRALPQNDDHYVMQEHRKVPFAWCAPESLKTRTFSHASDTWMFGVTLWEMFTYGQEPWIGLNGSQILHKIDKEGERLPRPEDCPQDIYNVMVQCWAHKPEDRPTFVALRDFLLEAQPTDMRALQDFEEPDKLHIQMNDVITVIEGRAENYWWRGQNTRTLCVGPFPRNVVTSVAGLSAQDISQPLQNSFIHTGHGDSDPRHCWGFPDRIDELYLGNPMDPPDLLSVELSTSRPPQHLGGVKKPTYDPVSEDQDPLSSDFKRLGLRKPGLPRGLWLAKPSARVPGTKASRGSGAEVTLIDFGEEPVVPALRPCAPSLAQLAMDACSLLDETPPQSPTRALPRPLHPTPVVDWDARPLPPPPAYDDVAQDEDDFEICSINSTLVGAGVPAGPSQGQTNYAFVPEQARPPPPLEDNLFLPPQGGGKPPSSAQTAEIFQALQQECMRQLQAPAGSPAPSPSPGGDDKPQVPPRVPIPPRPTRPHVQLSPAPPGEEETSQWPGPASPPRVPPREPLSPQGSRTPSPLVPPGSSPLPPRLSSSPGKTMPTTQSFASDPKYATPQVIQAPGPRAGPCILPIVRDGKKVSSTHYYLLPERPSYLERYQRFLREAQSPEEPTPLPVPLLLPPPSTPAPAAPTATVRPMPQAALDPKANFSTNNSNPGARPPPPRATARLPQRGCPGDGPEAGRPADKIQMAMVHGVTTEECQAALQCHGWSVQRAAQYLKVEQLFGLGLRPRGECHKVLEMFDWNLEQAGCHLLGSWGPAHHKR
Sequence of Ephrin type-A receptor 3 (Homo sapiens) (P29320 whole entry, the tested form may be a part): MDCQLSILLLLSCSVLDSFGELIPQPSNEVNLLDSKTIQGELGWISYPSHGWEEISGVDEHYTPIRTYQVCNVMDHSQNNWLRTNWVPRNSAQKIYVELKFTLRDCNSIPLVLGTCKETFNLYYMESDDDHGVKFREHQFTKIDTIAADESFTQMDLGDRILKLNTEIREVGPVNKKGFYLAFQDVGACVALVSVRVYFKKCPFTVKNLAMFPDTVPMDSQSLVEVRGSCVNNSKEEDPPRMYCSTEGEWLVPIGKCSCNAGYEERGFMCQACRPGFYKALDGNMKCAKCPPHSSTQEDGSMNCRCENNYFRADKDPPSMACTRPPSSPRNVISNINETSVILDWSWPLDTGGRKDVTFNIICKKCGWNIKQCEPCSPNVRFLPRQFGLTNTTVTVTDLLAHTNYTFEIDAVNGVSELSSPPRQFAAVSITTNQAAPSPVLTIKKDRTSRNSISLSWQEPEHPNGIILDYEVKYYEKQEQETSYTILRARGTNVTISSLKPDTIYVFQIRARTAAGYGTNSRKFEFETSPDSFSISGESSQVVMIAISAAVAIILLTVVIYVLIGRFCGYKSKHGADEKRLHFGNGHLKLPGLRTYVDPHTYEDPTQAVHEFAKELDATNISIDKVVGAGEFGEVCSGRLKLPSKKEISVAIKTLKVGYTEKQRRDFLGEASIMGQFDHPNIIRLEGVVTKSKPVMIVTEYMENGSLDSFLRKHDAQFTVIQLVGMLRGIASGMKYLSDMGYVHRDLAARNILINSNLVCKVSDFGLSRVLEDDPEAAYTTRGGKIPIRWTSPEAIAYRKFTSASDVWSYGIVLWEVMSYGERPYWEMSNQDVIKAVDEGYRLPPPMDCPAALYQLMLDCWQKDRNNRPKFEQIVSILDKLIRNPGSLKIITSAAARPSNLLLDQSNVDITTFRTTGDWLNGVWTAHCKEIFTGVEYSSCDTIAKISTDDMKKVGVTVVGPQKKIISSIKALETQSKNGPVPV
Sequence of Testis-specific serine/threonine-protein kinase 1 (Homo sapiens) (Q9BXA7 whole entry, the tested form may be a part): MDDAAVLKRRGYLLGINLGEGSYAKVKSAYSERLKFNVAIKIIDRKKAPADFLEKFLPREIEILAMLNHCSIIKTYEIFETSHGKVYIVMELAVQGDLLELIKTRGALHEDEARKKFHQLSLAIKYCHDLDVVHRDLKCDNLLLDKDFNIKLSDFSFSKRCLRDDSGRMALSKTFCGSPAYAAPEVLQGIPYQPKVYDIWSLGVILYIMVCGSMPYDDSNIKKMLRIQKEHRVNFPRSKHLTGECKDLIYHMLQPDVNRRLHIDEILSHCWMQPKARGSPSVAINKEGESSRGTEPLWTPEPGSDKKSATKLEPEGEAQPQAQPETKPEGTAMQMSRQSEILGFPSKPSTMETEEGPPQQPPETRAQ

CC(C)n1nc(-c2cnc(N)c(OC(F)(F)F)c2)cc1[C@H]1[C@@H]2CN(C3COC3)C[C@@H]21
inhibition [1]: 0.6%
inhibition [2]: 5.2%
inhibition [3]: 6.8%
inhibition [4]: 5.9%
inhibition [5]: -0.3%
inhibition [6]: 28.6%
inhibition [7]: 5.7%
inhibition [8]: 7.7%
inhibition [9]: 25.1%
inhibition [10]: 8.6%
inhibition [11]: 10.9%
inhibition [12]: -2.3%
inhibition [13]: 1.2%
inhibition [14]: 2.4%
inhibition [15]: -0.8%
inhibition [16]: 10.2%
inhibition [17]: 7.8%
inhibition [18]: 9.4%
inhibition [19]: 1.3%
inhibition [20]: 9.4%
inhibition [21]: 0.6%
inhibition [22]: 2.4%
inhibition [23]: -0.2%
inhibition [24]: 8.1%
Activity [25]: > 50%
Activity [26]: > 50%
Activity [27]: > 50%

Nc1ncc(-c2cc([C@H]3[C@@H]4CN(C5COC5)C[C@@H]43)n(CC3CC3)n2)cc1C(F)(F)F
inhibition [1]: -7.9%
inhibition [2]: -1.5%
inhibition [3]: 14.8%
inhibition [4]: -3.6%
inhibition [5]: 1.1%
inhibition [6]: 15.7%
inhibition [7]: 4.3%
inhibition [8]: 0.3%
inhibition [9]: 22.2%
inhibition [10]: 4.2%
inhibition [11]: 0.8%
inhibition [12]: 0.5%
inhibition [13]: 6.3%
inhibition [14]: 3.4%
inhibition [15]: -5.4%
inhibition [16]: 22.9%
inhibition [17]: 7.8%
inhibition [18]: 11.5%
inhibition [19]: 0.3%
inhibition [20]: 5.3%
inhibition [21]: -3.9%
inhibition [22]: 2.8%
inhibition [23]: -3.3%
inhibition [24]: -0.8%
Activity [25]: > 50%
Activity [26]: > 50%
Activity [27]: > 50%
